SMILES strings stand for the structures. pKi: −log10 of the molar value.

Test [1] relates to GTPase KRas (Homo sapiens), P01116 [G12C]. Put plainly: Binding affinity to recombinant GDP-loaded KRAS G12C mutant (unknown origin) assessed as half life at 115 uM by CPM-probe based fluorescence assay. In a few lines:
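Chemosensor competition assay. Purified recombinant GDP-loaded KRAS G12C incubated with compound, then probed at several time points with a probe detecting free unreacted Cys12 thiol. Read-out combines GDP displacement kinetics with covalent inactivation.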

For test [2], the target named is GTPase KRas (Homo sapiens, UniProt P01116, G12C). Description: Binding affinity to GMP-stabilized FLAG-tagged KRAS G12C mutant (unknown origin) using desthiobiotin-GTP probe by alphascreen assay. In a few lines: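 Nucleotide-free recombinant KRAS G12C purified and stabilised with excess GMP, incubated with compound, then probed with GTP-desthiobiotin acyl phosphate probe (reacts with Lys16). Desthiobiotinylated protein detected by AlphaScreen (ActivAlpha). Observed reaction rates plotted against compound concentration and fit to kobs = kinact[I]/(Ki + [I]) to extract kinact and Ki.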
Chain of GTPase KRas (P01116 whole entry G12C): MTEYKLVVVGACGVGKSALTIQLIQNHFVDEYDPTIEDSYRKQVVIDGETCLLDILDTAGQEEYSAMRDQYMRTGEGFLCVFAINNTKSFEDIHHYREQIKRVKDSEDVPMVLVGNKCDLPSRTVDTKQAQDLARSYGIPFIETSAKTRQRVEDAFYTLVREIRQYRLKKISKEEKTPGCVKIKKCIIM
On the technique in general: In Alpha technology, singlet oxygen from a donor bead excites a nearby acceptor bead.

Test [3] deals with GTPase KRas (Homo sapiens), P01116 [G12C]. Description: Binding affinity to GMP-stabilized FLAG-tagged KRAS G12C mutant (unknown origin) assessed as inactivation constant using desthiobiotin-GTP probe by alphascreen assay. Put shortly: (§1)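 Nucleotide-free purified KRAS G12C, stabilized with excess GMP, incubated with compound. Remaining enzyme then labeled by a GTP-desthiobiotin acyl phosphate probe that reacts with Lys16, and detected with AlphaScreen reagents. Reaction rates were plotted against compound concentration and fit to kobs = kinact[I]/(Ki + [I]) to estimate kinact and Ki.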
Chain of GTPase KRas (Homo sapiens), P01116 [G12C] (P01116 whole entry G12C): as above

The test system is the same in test [4]. Put plainly: Binding affinity to GMP-stabilized FLAG-tagged KRAS G12C mutant (unknown origin) assessed as ratio of Kinact to Ki using desthiobiotin-GTP probe by alphascreen assay. Put shortly:
as §1

A short description of test [5]: Binding affinity to Mg2+ ion assessed as compound concentration required to show half maximal Mg2+ dependent shift by 31P NMR analysis.
Test [6] in a line: Binding affinity to Mg2+ ion assessed as compound concentration required to reach Mg2+ dependent shift plateau by 31P NMR analysis.

The term pKi denotes −log10 of the Ki, conventionally taken in molar units. A low value points to a large Ki. For `Nc1nc2c(ncn2[C@@H]2O[C@H](COS(=O)(=O)NC(=O)OCCNC(=O)CCl)[C@@H](O)[C@H]2O)c(=O)[nH]1`, the T1/2 in test [1] worked out at 9.5 h. The same molecule showed a pKi in test [2] of 5.30. For the same molecule, the Kinact in test [3] was 0.24 min⁻¹. In addition, the Ratio in test [4] amounted to 0.05 min⁻¹ µM⁻¹.
Take `Nc1nc2c(ncn2[C@@H]2O[C@H](COP(=O)(O)C(F)P(=O)(O)OCCNC(=O)CCl)[C@@H](O)[C@H]2O)c(=O)[nH]1` (mixture of isomers): the T1/2 in test [1] is 6.6 h. For the same molecule, the pKi in test [2] is 5.10. Also, the Kinact in test [3] is 0.21 min⁻¹. Further, the Ratio in test [4] is 0.03 min⁻¹ µM⁻¹.
On the same counts, the results for `CC(C)(CNC(=O)CCl)COP(=O)(O)CP(=O)(O)OC[C@H]1O[C@@H](n2cnc3c(=O)[nH]c(N)nc32)[C@H](O)[C@@H]1O` are 20 h, 5.30, 0.14 min⁻¹ and 0.028 min⁻¹ µM⁻¹.
Take `Nc1nc2c(ncn2[C@@H]2O[C@H](CNc3c(NCCCNC(=O)CCl)c(=O)c3=O)[C@@H](O)[C@H]2O)c(=O)[nH]1`: the T1/2 in test [1] worked out at 13 h. The same molecule had a pKi in test [2] of under 4.60.
For `Nc1nc2c(ncn2[C@@H]2O[C@H](COP(=O)(O)CP(=O)(O)O[C@@H]3CC[C@H](NC(=O)CCl)C3)[C@@H](O)[C@H]2O)c(=O)[nH]1` (mixture of isomers), the T1/2 in test [1] came out at 42 h. Besides, in test [2], the pKi was 4.30. Besides, the Kinact in test [3] is 1 min⁻¹. Further, the Ratio in test [4] worked out at 0.02 min⁻¹ µM⁻¹.
Turning to `Nc1nc2c(ncn2[C@@H]2O[C@H](COP(=O)(O)CP(=O)(O)OC3CCCN(C(=O)CCl)C3)[C@@H](O)[C@H]2O)c(=O)[nH]1` (mixture of isomers), the T1/2 in test [1] is 12 h. The same molecule gave a pKi in test [2] of 5.46. Also, the Kinact in test [3] was 0.55 min⁻¹. Also, the Ratio in test [4] was 0.16 min⁻¹ µM⁻¹.
On the same counts, the results for `Nc1nc2c(ncn2[C@@H]2O[C@H](COP(=O)(O)CS(=O)(=O)NCCNC(=O)CCl)[C@@H](O)[C@H]2O)c(=O)[nH]1` are 2.3 h, 5.80, 0.33 min⁻¹ and 0.2 min⁻¹ µM⁻¹.
The matching figures for `Nc1nc2c(ncn2[C@@H]2O[C@H](COP(=O)(O)CP(=O)(O)OCCCNC(=O)CCl)[C@@H](O)[C@H]2O)c(=O)[nH]1`: 2.5 h, 6.43, 0.07 min⁻¹ and 0.2 min⁻¹ µM⁻¹.
For the molecule `Nc1nc2c(ncn2[C@@H]2O[C@H](COC(=O)CS(=O)(=O)NCCNC(=O)CCl)[C@@H](O)[C@H]2O)c(=O)[nH]1`, the T1/2 in test [1] was determined as 24 h. Besides, in test [2], the pKi was under 5.00.
For the molecule `Nc1nc2c(ncn2[C@@H]2O[C@H](COP(=O)(O)C(F)(F)P(=O)(O)OCCNC(=O)CCl)[C@@H](O)[C@H]2O)c(=O)[nH]1`, in test [1], the T1/2 was found to be 4.2 h. The molecule also showed a negative logarithm of the Ki (pKi) in test [2] of 6.42. The Kinact in test [3] is 0.365 min⁻¹. Further, in test [4], the Ratio is 0.9 min⁻¹ µM⁻¹.
On the same counts, the results for `Nc1nc2c(ncn2[C@@H]2O[C@H](COC(=O)CP(=O)(O)OCCNC(=O)CCl)[C@@H](O)[C@H]2O)c(=O)[nH]1` are 47 h, 5.66, 0.053 min⁻¹ and 0.02 min⁻¹ µM⁻¹.
For `Nc1nc2c(ncn2[C@@H]2O[C@H](COP(=O)(O)C(F)(F)P(=O)(O)OCCCNC(=O)CCl)[C@@H](O)[C@H]2O)c(=O)[nH]1`, the T1/2 in test [1] was determined as 1.06 h. Besides, in test [5], the Activity was under 20 equiv. Also, in test [2], the pKi is 6.42. For the same molecule, in test [3], the Kinact stood at 0.3 min⁻¹. Besides, the Ratio in test [4] turned out to be 0.8 min⁻¹ µM⁻¹.
On to `Nc1nc2c(ncn2[C@@H]2O[C@H](COP(=O)(O)CP(=O)(O)OCCNC(=O)CCl)[C@@H](O)[C@H]2O)c(=O)[nH]1`, for which the T1/2 in test [1] was 2.1 h. This molecule also showed a pKi in test [2] of 5.57. For the same molecule, in test [3], the Kinact was determined as 0.06 min⁻¹. In addition, the Ratio in test [4] was determined as 0.02 min⁻¹ µM⁻¹.
Regarding `Nc1nc2c(ncn2[C@@H]2O[C@H](COP(=O)(O)OP(=O)(O)OP(=O)(O)O)[C@@H](O)[C@H]2O)c(=O)[nH]1`, the figures for the Activity in test [6] and in test [5] were 2 equiv and 0.5 equiv, respectively.
As to `Nc1nc2c(ncn2[C@@H]2O[C@H](COP(=O)(O)OP(=O)(O)O)[C@@H](O)[C@H]2O)c(=O)[nH]1`, the Activity in test [6] worked out at 2 equiv; in test [5], 0.5 equiv.
As to `Nc1nc2c(ncn2[C@@H]2O[C@H](COP(=O)(O)CP(=O)(O)O[C@@H]3CC[C@@H](NC(=O)CCl)C3)[C@@H](O)[C@H]2O)c(=O)[nH]1` (mixture of isomers), the T1/2 in test [1] came out at 64 h. For the same molecule, the pKi in test [2] was 4.44. The Kinact in test [3] came out at 2.3 min⁻¹. Besides, the Ratio in test [4] was determined as 0.06 min⁻¹ µM⁻¹.
As to `COC(=O)/C=C/CCCOP(=O)(O)CP(=O)(O)OC[C@H]1O[C@@H](n2cnc3c(=O)[nH]c(N)nc32)[C@H](O)[C@@H]1O`, the T1/2 in test [1] stood at 120 h. The pKi in test [2] was under 4.70.
As for `Nc1nc2c(ncn2[C@@H]2O[C@H](COP(=O)(O)CC(=O)OCCNC(=O)CCl)[C@@H](O)[C@H]2O)c(=O)[nH]1`, the T1/2 in test [1] is 84 h. This molecule also showed a pKi in test [2] of 4.82. Moreover, the Kinact in test [3] is 0.055 min⁻¹. In addition, the Ratio in test [4] is 0.003 min⁻¹ µM⁻¹.
`C=CC(=O)NCCOP(=O)(O)OP(=O)(O)OC[C@H]1O[C@@H](n2cnc3c(=O)[nH]c(N)nc32)[C@H](O)[C@@H]1O`: in test [1], the T1/2 was 0.6 h. In test [2], this molecule had a pKi of 6.55. The Kinact in test [3] stood at 2.12 min⁻¹. In test [4], the Ratio is 7.6 min⁻¹ µM⁻¹.
Turning to `Nc1nc2c(ncn2[C@@H]2O[C@H](COP(=O)(O)CP(=O)(O)OC3CCN(C(=O)CCl)C3)[C@@H](O)[C@H]2O)c(=O)[nH]1` (stereo not given in full), the T1/2 in test [1] came out at 1.1 h. Also, the pKi in test [2] was 6.04. For the same molecule, in test [3], the Kinact was determined as 2.2 min⁻¹. For the same molecule, the Ratio in test [4] is 2.4 min⁻¹ µM⁻¹.
In the case of `Nc1nc2c(ncn2[C@@H]2O[C@H](COP(=O)(O)OP(=O)(O)OCCNC(=O)CCl)[C@@H](O)[C@H]2O)c(=O)[nH]1`, the T1/2 in test [1] is 0.68 h. In addition, the negative-log Ki (pKi) in test [2] was 8.05. Moreover, the Kinact in test [3] turned out to be 0.86 min⁻¹. For the same molecule, the Ratio in test [4] amounted to 95 min⁻¹ µM⁻¹.
